The nature of data set [1]: Cmax in Balb/c mouse at 10 mg/kg, po measured up to 24 hrs by LC-MS/MS analysis. The format is ADME, organism-based. Also noted: route oral, dose 10 mg/kg, time <=24. Particulars: in vivo. In outline:
(§1)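 Male Balb/c mice, not fasted, food and water ad libitum; single oral dose. Tail-vein blood into heparinized tubes at 0.5, 1, 3, 5, 7, 9 and 24 h, stored at −80 °C. Whole blood protein-precipitated with acetonitrile containing internal standard, analyzed by LC−MS/MS (LOQ 2 ng/mL). Parameters by noncompartmental analysis with curve stripping. Mean of three mice per point.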

Data set [2] can be described thus: Half life in Balb/c mouse at 3 mg/kg, iv measured up to 24 hrs by LC-MS/MS analysis. Type of data set: ADME, organism-based. As to conditions: in vivo. A digest of the protocol: (§2)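 Intravenous dosing in male Balb/c mice, fed ad libitum. Tail-vein blood sampled into heparinized tubes at 0.17, 0.5, 1, 3, 5, 7, 9 and 24 h, frozen at −80 °C. Blood extracted by acetonitrile protein precipitation with internal standard; LC−MS/MS quantitation, LOQ 2 ng/mL. Noncompartmental analysis based on curve stripping.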

A short description of data set [3]: Tmax in Balb/c mouse at 10 mg/kg, po measured up to 24 hrs by LC-MS/MS analysis. The format is ADME, organism-based. Particulars: in vivo. A digest of the protocol:
as §1

Data set [4] in a line: Resistance index, ratio of IC50 for antimalarial activity against asexual blood stage multi drug-resistant Plasmodium falciparum K1 to IC50 for antimalarial activity against asexual blood stage drug-sensitive Plasmodium falciparum NF54. The format is functional. A digest of the protocol: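 Resistance index is IC₅₀(K1)/IC₅₀(NF54). Both IC₅₀s came from the [³H]-hypoxanthine incorporation assay, as means of ≥2 independent experiments.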

Another data set relates to Plasmodium falciparum. Nature of the data set: Antiplasmodial activity against […] Plasmodium falciparum NF54 early gametocytes transfected with GFP-Luc […] at 1 uM incubated for 48 hrs by microscopy based luciferase reporter gene assay relative to control. The format is functional. In outline: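 NF54-Pfs16-GFP-Luc gametocytes, assays set up day 5 (early, stage II/III) or day 10 (late, stage IV/V). Culture at 2−3% gametocytemia, 1.5% hematocrit, 48 h drug exposure at 37 °C under 90% N₂/5% O₂/5% CO₂. Lysates mixed with luciferin; bioluminescence read with 10 s integration. Dual-point: one biological repeat in technical triplicate. Methylene blue (5 μM) reference.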

A short description of data set [5]: Metabolic stability in mouse liver microsomes assessed as compound remaining at 1 uM incubated for 30 mins by LC-MS/MS analysis. The format is ADME, Microsome. Particulars: read-out: Stabilty. In outline: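 Single-point design: 1 μM compound with 0.4 mg/mL liver microsomes in 0.1 M phosphate buffer pH 7.4 for 30 min. Quenched with ice-cold acetonitrile containing carbamazepine internal standard, centrifuged, analyzed by LC−MS/MS. Percent remaining from internal-standard-corrected peak areas at 30 min versus 0 min. Propranolol, midazolam and MMV390048 as controls.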

A further data set deals with Plasmodium berghei. Nature of the data set: Antimalarial activity against GFP-transfected Plasmodium berghei ANKA infected in NMRI mouse model assessed as reduction in parasitemia at 50 mg/kg, po dosed 4 times relative to control. Set-up: scale not given: the % may be the effect or the level left. The format is functional. A digest of the protocol:
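Mice (n = 3) infected with GFP-transfected P. berghei ANKA. Compound in 70% Tween-80/30% ethanol, diluted 10-fold in water, given orally at 4, 24, 48 and 72 h post-infection. Blood taken day 4 (96 h); parasitemia by flow cytometry, detection limit 0.1%. Activity = difference in mean % parasitemia between control and treated, as % of control.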

Data set [6] can be described thus: Volume of distribution in Balb/c mouse at 3 mg/kg, iv measured up to 24 hrs by LC-MS/MS analysis. Type of data set: ADME, organism-based. Particulars: in vivo. A digest of the protocol: as §2
A short description of data set [7]: Volume of distribution at steady state in Balb/c mouse at 3 mg/kg, iv measured up to 24 hrs by LC-MS/MS analysis. Type of data set: ADME, organism-based. As to conditions: in vivo, read-out: Vdss. A digest of the protocol:
as §2

The nature of data set [8]: AUC (0 to t) in Balb/c mouse at 10 mg/kg, po measured up to 24 hrs by LC-MS/MS analysis. Set-up: dose 10 mg/kg, time <=24. As to conditions: in vivo. The format is ADME, organism-based. A digest of the protocol: as §1
Data set [9] can be described thus: Oral bioavailability in Balb/c mouse at 10 mg/kg measured up to 24 hrs by LC-MS/MS analysis. Type of data set: ADME, organism-based. Particulars: in vivo. A digest of the protocol:
as §1

The test system of data set [10] is Plasmodium falciparum NF54. The data set is described as follows: Inhibition of tubulin polymerization in asexual stage (II) Plasmodium falciparum NF54 early gametocytes at 2400 nM incubated for 24 hrs by tubulin tracker Oregon Green staining method. A digest of the protocol:
(§3)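 Treatment at 600 nM for asexual parasites (~1% parasitemia, 5% hematocrit, sorbitol-synchronized rings) or 2400 nM for early gametocytes (~2% gametocytemia, 2% hematocrit, 20% I/60% II/20% III). 24 h at 37 °C, 90% N₂/5% CO₂/5% O₂, DMSO <0.1%. Stained with 250 nM Tubulin Tracker Oregon Green 488 for 30 min and Hoechst (100 nM) for 10 min. PBS-washed, imaged live by confocal microscopy. Colchicine (20 μM) positive control.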

Data set [11] concerns Plasmodium falciparum NF54. The data set is described as follows: Inhibition of tubulin polymerization in […] Plasmodium falciparum NF54 early gametocytes at 2400 nM incubated for 24 hrs by tubulin tracker Oregon Green staining method. In outline:
as §3

Activity calls are given as the source filed them. The rule behind the calls is not given here.

By Cmax is commonly meant the peak of the concentration-time curve. As usually defined, the half-life is how long it takes for the measured level to halve. One may read the Tmax as the time at which the peak concentration occurs. The term inhibition denotes the drop in the measured response relative to a control, in per cent. In general, bioavailability refers to dose-corrected exposure relative to a reference, in per cent. For `CCNCc1cc(Cl)cc(Nc2nc3cc(F)c(F)cc3n2Cc2ccc(C(F)(F)F)cc2)c1O`, in data set [1], the peak level (Cmax) was 400 nM. Also, in data set [2], the half-life was 6.3 h. Also, the Tmax in [3] came out at 2.8 h. In addition, the Ratio IC50 in [4] turned out to be 0.42. Moreover, the inhibition at 1 µM in the data set on Plasmodium falciparum was 62%. The remaining at 0.5 h, 1 µM in [5] amounted to 86%. Moreover, in the data set on Plasmodium berghei, the Activity is 98%. Besides, the values for the Vd in data set [6] and in [7] were 6.9 L/kg and 5.8 L/kg, respectively. This molecule also registered an AUCt in [8] of 321 µmol·min/L. Further, the bioavailability in data set [9] stood at 24%. Also, the inhibition result in [10] and in [11] was “Active” in each case.

The record behind these values is ChEMBL document CHEMBL4834426, “Antimalarial Benzimidazole Derivatives Incorporating Phenolic Mannich Base Side Chains Inhibit Microtubule and Hemozoin Formation: Structure-Activity Relationship and In Vivo Oral Efficacy Studies” (J Med Chem, 2021).
